Laboratory results: ChEMBL document CHEMBL5649170, “Sustained microglial depletion with CSF1R inhibitor impairs parenchymal plaque development in an Alzheimer's disease model” (Nat Commun, 2019)
Calls of active or inactive are those of the source. The rule behind the calls is not given here.

What was measured:
[1] = tested on: Mus musculus; test: Antialzheimer activity in 5XFAD mouse assessed as number of plaques per FOV in […] cortex at 75 ppm administered as rodent chow starting from 1.5 months and measured after 5 months by immunolabeling based confocal microscopic analysis (reference value: […] to […]); assay type: functional; conditions: route po, time 3.5 months, 2555 h
[2] = tested on: Mus musculus; test: Antialzheimer activity in 5XFAD mouse assessed as microglial numbers by measuring number of Iba positive cells per FOV in somatosensory cortex at 75 ppm administered as rodent chow starting from 1.5 months and measured after 5 months by immunolabeling based confocal microscopic analysis (reference value: 281 to 613); assay type: functional; conditions: route po, time 3.5 months, 2555 h
How it was run: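 5xFAD mice fed PLX3397 at 75 ppm in AIN-76A chow from 1.5 to 5 months of age; retrosplenial and somatosensory cortex sections stained with Thio-S and immunolabeled for IBA1; confocal imaging, IBA1+ cells and plaques quantified per region; two-tailed independent t-test, n = 4–5 per group, mean ± SEM.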

[3] = Effect on Csf1r RPKM gene expression in 5XFAD mouse hippocampus at 1200 ppm administered as rodent chow starting from 1.5 months and measured after 7 months by RNA-Seq analysis (reference value: 33.840 to 41.629 RPKM); assay type: functional; conditions: route po, time 5.5 months, 4015 h
[4] = tested on: Mus musculus; test: Prevention of Gabrb2 gene downregulation in 5XFAD mouse hippocampus at 1200 ppm administered as rodent chow starting from 1.5 months and measured after 7 months by Nanostring analysis; assay type: functional, tissue-based; conditions: route po, time 5.5 months
[5] = Effect on Csf1r RPKM gene expression in 5XFAD mouse thalamus at 1200 ppm administered as rodent chow starting from 1.5 months and measured after 7 months by RNA-Seq analysis (reference value: 27.112 to 32.871 RPKM); assay type: functional; conditions: route po, time 5.5 months, 4015 h
[6] = Clearance in male rat at 1.13 mg/kg, iv administered as single dose; assay type: ADME, organism-based; conditions: in vivo
[7] = Toxicity in wildtype mouse assessed as number of entries to center zone at 1200 ppm administered as rodent chow for 10 to 24 weeks by Open field test (reference value: 19 to 63); conditions: in vivo, po, time 10-24 weeks
[8] = Effect on Csf1r RPKM gene expression in wild type mouse thalamus at 1200 ppm administered as rodent chow starting from 1.5 months and measured after 7 months by RNA-Seq analysis (reference value: 19.596 to 21.371 RPKM); assay type: functional; conditions: route po, time 5.5 months, 4015 h
[9] = tested on: Mus musculus; test: Effect on APP processing pathway in 5XFAD mouse assessed as PS1 protein signal intensity in cortex at 1200 ppm administered as rodent starting from 1.5 months and measured after 7 months (reference value: 64.603 to 143.235 %); assay type: functional; conditions: route po, time 5.5 months, 4015 h
[10] = Effect on Hexb gene expression in 5XFAD mouse thalamus at 1200 ppm administered as rodent chow starting from 1.5 months and measured after 7 months by RNA-Seq analysis (reference value: 75.322 to 93.439 RPKM); assay type: functional; conditions: route po, time 5.5 months, 4015 h
[11] = tested on: Mus musculus; test: Effect on APP processing pathway in 5XFAD mouse assessed as PEN2 protein signal intensity in cortex at 1200 ppm administered as rodent starting from 1.5 months and measured after 7 months (reference value: 13.636 to 217.511 %); assay type: functional; conditions: route po, time 5.5 months, 4015 h
[12] = target: Tyrosine-protein kinase Fes/Fps (Homo sapiens, UniProt P07332); test: Inhibition of FES (unknown origin)
Chain of Tyrosine-protein kinase Fes/Fps (P07332 whole entry): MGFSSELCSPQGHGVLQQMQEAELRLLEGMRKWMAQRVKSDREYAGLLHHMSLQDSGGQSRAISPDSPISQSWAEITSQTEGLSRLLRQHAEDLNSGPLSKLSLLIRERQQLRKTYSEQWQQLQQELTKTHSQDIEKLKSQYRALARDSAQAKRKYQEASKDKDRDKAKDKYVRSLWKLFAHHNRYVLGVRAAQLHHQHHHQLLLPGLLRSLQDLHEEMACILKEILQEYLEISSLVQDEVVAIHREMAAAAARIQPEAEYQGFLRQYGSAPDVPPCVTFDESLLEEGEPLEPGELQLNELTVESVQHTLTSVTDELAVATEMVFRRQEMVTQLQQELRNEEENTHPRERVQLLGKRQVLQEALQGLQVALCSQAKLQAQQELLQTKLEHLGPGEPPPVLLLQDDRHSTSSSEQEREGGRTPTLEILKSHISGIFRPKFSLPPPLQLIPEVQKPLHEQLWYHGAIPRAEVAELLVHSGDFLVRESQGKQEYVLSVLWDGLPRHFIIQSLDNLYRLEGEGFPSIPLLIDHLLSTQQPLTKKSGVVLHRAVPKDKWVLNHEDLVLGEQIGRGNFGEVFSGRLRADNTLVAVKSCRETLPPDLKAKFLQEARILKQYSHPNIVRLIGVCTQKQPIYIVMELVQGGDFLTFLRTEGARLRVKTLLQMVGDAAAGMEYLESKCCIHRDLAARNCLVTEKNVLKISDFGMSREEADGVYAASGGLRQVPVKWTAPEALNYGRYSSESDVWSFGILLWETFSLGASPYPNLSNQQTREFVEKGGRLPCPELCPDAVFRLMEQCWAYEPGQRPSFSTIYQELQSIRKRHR

[13] = target: cGMP-dependent protein kinase 2 (Homo sapiens, UniProt Q13237); test: Inhibition of PRKG2 (unknown origin)
Chain of cGMP-dependent protein kinase 2 (Q13237 whole entry): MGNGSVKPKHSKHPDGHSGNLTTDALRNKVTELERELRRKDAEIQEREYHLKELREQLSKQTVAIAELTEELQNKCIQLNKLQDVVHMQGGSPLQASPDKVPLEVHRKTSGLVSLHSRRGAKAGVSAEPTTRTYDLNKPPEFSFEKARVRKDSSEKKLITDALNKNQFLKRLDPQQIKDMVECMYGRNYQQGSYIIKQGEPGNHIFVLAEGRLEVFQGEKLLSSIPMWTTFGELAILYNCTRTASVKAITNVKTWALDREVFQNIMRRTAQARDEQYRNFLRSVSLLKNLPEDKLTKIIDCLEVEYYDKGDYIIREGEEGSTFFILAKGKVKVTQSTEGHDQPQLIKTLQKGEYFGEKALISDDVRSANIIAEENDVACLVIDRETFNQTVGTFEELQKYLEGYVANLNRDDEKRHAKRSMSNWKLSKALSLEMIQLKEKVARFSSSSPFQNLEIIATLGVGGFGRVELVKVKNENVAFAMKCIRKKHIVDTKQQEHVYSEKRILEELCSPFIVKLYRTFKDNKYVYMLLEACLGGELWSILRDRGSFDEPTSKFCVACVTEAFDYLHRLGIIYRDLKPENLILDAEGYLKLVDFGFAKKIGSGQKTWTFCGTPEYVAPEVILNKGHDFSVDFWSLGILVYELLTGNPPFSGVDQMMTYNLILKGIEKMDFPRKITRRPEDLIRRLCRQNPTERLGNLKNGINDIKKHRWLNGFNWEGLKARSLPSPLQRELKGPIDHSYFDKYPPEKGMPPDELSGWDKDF

[14] = target: Protein kinase C beta type (Homo sapiens, UniProt P05771); test: Inhibition of PRKCB2 (unknown origin)
Chain of Protein kinase C beta type (P05771 whole entry): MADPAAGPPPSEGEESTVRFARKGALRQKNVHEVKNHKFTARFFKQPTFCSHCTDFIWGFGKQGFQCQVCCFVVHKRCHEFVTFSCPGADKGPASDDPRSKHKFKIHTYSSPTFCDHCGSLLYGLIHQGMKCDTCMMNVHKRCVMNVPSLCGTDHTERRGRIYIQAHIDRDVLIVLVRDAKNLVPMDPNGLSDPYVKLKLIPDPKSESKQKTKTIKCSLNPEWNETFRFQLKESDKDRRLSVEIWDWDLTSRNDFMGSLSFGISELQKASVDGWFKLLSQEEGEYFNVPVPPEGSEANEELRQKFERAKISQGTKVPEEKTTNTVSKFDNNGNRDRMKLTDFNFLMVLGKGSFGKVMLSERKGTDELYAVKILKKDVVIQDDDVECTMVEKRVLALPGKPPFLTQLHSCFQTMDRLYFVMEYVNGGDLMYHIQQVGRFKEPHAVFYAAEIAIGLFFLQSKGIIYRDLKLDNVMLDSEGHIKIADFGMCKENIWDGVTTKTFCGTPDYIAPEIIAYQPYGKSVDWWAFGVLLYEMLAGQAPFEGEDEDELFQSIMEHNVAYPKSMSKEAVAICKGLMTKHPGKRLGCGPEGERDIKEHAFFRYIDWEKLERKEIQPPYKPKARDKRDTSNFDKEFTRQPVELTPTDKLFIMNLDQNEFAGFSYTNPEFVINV

[15] = Effect on Itgax gene expression in 5XFAD mouse thalamus at 1200 ppm administered as rodent chow starting from 1.5 months and measured after 7 months by RNA-Seq analysis (reference value: 1.842 to 2.823 RPKM); assay type: functional; conditions: route po, time 5.5 months, 4015 h
[16] = Clearance in monkey at 1.35 mg/kg, iv administered as single dose; assay type: ADME, organism-based, Macaca mulatta; conditions: rhesus monkey, in vivo
[17] = tested on: Mus musculus; test: Antialzheimer activity in 5XFAD mouse assessed as microglial elimination in thalamus at 1200 ppm administered as rodent chow for 10 weeks by Thio-S staining based confocal microscopic analysis; assay type: functional, organism-based; conditions: route po
How it was run: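 1.5-month-old 5xFAD mice fed 1200 ppm PLX5622 chow for 10 weeks; free-floating sections stained with Thio-S and immunolabeled for IBA1 (5% normal serum/0.2% Triton X-100 block, 60 min); confocal imaging of cortex and thalamus to assess remaining microglia.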

[18] = tested on: Mus musculus; test: Antialzheimer activity in 5XFAD mouse assessed as pyroglutamte-3 immunoreactivity in thalamus at 1200 ppm administered as rodent chow for 24 weeks by immunolabeling based confocal microscopic analysis; assay type: functional, organism-based; conditions: route po
[19] = Effect on ccl6 gene expression in wild type mouse thalamus at 1200 ppm administered as rodent chow starting from 1.5 months and measured after 7 months by RNA-Seq analysis (reference value: 0.647 to 1.238 RPKM); assay type: functional; conditions: route po, time 5.5 months, 4015 h
[20] = Toxicity in wildtype mouse assessed as total number of arm entries at 1200 ppm administered as rodent chow for 10 to 24 weeks by Y-maze test (reference value: 14 to 35); conditions: in vivo, po, time 10-24 weeks
[21] = Effect on ccl6 gene expression in wild type mouse cortex at 1200 ppm administered as rodent chow starting from 1.5 months and measured after 7 months by RNA-Seq analysis (reference value: 0.280 to 1.162 RPKM); assay type: functional; conditions: route po, time 5.5 months, 4015 h
[22] = tested on: Mus musculus; test: Antialzheimer activity in 5XFAD mouse assessed as ApoE immunoreactivity by measuring ApoE intensity of plaque core in cortex at 1200 ppm administered as rodent chow starting from 1.5 months and measured after 7 months by immunolabeling based confocal microscopic analysis (reference value: 13.88 to 87.23 a.u.); assay type: functional; conditions: route po, time 5.5 months, 4015 h
[23] = target: Ephrin type-A receptor 8 (Homo sapiens, UniProt P29322); test: Inhibition of EPHA8 (unknown origin)
Chain of Ephrin type-A receptor 8 (P29322 whole entry): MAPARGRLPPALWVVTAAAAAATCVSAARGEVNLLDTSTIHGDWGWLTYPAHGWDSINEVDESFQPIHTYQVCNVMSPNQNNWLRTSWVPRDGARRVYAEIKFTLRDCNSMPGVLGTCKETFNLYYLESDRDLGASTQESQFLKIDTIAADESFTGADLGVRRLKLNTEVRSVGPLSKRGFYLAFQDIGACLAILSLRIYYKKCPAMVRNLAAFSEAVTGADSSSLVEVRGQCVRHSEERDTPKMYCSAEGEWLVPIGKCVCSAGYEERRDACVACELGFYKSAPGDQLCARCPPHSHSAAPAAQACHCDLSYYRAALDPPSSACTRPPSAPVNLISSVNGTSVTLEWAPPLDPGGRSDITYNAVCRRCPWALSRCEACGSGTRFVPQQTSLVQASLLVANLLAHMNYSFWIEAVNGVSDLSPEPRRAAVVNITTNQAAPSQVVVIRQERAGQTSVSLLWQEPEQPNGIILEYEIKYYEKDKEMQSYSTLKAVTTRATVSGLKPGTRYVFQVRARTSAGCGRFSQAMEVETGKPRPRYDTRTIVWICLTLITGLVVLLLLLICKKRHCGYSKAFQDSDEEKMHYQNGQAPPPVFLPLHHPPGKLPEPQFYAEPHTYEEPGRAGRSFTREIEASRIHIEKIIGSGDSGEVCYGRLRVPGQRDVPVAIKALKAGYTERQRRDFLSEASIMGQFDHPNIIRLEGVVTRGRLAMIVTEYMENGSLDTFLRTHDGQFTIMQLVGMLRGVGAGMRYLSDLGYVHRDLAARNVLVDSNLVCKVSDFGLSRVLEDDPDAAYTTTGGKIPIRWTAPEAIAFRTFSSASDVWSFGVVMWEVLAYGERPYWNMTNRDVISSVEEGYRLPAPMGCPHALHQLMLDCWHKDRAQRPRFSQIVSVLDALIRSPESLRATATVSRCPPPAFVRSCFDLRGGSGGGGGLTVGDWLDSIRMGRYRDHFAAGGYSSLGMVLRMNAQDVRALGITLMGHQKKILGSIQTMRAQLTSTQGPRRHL

[24] = target: Ribosomal protein S6 kinase alpha-5 (Homo sapiens, UniProt O75582); test: Inhibition of RPS6KA5 (unknown origin)
Chain of Ribosomal protein S6 kinase alpha-5 (O75582 whole entry): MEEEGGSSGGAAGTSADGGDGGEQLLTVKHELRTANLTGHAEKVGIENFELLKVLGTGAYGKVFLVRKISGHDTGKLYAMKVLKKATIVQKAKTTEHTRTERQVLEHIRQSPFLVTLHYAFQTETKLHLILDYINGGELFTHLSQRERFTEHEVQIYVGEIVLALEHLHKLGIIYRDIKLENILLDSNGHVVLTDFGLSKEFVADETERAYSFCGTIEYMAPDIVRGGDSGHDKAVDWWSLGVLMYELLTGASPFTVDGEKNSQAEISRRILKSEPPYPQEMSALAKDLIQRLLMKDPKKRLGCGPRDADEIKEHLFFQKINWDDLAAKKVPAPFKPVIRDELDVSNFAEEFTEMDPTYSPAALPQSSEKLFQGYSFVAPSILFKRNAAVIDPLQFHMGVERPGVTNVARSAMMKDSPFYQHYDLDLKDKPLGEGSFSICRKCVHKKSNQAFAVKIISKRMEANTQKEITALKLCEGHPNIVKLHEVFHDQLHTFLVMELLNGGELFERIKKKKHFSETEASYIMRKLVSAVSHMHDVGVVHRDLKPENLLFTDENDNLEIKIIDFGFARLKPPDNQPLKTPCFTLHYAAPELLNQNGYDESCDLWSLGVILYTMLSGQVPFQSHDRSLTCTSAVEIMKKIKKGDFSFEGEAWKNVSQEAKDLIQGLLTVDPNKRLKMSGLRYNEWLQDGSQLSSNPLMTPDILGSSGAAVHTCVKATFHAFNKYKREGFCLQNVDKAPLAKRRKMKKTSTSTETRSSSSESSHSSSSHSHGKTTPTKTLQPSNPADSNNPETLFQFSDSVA

[25] = tested on: Mus musculus; test: Prevention of Dlgap1 gene downregulation in 5XFAD mouse hippocampus at 1200 ppm administered as rodent chow starting from 1.5 months and measured after 7 months by Nanostring analysis; assay type: functional, tissue-based; conditions: route po, time 5.5 months
[26] = tested on: Mus musculus; test: Antialzheimer activity in 5XFAD mouse assessed as amyloidbeta40 level in detergent insoluble thalamus fraction measured per microgram protein at 1200 ppm administered as rodent chow starting from 1.5 months and measured after 7 months by ELISA (reference value: 57.876 to 502395 pg); assay type: functional; conditions: route po, time 5.5 months, 4015 h
How it was run: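 PLX5622 at 1200 ppm in chow given to 5xFAD mice from 1.5 months to 4 or 7 months of age; cortex and thalamus homogenized in TPER (detergent-soluble), pellets re-homogenized in 70% formic acid and spun 100,000 g, 1 h, 4 °C (insoluble); protein by Bradford/Lowry; Aβ species measured by Meso Scale electrochemiluminescence immunoassay, normalized to protein; n = 7–8 per group at 7 months.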

[27] = target: RAC-gamma serine/threonine-protein kinase (Homo sapiens, UniProt Q9Y243); test: Inhibition of AKT3 (unknown origin)
Chain of RAC-gamma serine/threonine-protein kinase (Q9Y243 whole entry): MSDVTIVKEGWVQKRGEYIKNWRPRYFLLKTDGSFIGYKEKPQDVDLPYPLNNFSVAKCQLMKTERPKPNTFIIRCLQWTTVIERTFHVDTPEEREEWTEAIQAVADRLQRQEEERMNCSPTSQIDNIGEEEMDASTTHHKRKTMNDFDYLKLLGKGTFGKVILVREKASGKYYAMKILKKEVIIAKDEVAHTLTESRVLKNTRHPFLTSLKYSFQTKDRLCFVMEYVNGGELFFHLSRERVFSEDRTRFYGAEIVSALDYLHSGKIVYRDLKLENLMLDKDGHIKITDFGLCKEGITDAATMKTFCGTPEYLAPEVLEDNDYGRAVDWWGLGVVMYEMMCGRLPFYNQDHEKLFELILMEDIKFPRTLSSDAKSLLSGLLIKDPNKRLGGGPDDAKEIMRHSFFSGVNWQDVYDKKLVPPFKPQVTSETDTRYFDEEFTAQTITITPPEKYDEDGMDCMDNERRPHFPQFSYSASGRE

[28] = Effect on C1qa gene expression in 5XFAD mouse thalamus at 1200 ppm administered as rodent chow starting from 1.5 months and measured after 7 months by RNA-Seq analysis (reference value: 36.243 to 61.660 RPKM); assay type: functional; conditions: route po, time 5.5 months, 4015 h
How it was run: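 WT and 5xFAD mice were treated with 1200 ppm PLX5622 chow or control chow from 1.5 to 7 months of age. Brains were microdissected into cortex, hippocampus and thalamus, and RNA was extracted from tissue powder. Whole-transcriptome RNA-Seq libraries were sequenced, with n = 4 per group per region (48 samples).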

`FC(F)(F)c1ccc(CNc2ccc(Cc3c[nH]c4ncc(Cl)cc34)cn2)cn1` [PEXIDARTINIB] showed an Activity [1] of 34 and an Activity [2] of 345.
With `COc1ncc(F)cc1CNc1ccc(Cc2c[nH]c3ncc(C)cc23)c(F)n1` [PLX-5622] the Activity [3] was 3.234 RPKM, the Activity [4] was “Active” and the Activity [5] was 0.221 RPKM. It also gave a clearance [6] of 7.7 mL/min/kg, an Activity [7] of 14 and an Activity [8] of 0.064 RPKM. It also gave an Activity [9] of 56.036%, an Activity [10] of 10.635 RPKM and an Activity [11] of 7.565%. For the same molecule, the IC50 [12] was greater than 1000 nM, the IC50 [13] was greater than 1000 nM and the IC50 [14] was greater than 1000 nM. The Activity [15] was 0.043 RPKM, the clearance [16] was 11 mL/min/kg and the Activity [17] was “inactive”. For the same molecule, the Activity [18] was “Active”, the Activity [19] was 0 RPKM and the Activity [20] was 14. For the same molecule, the Activity [21] was 0 RPKM, the Flu intensity [22] was 4.57 a.u and the IC50 [23] was greater than 1000 nM. The IC50 [24] was greater than 1000 nM, the Activity [25] was “Active” and the Activity [26] was 100.854 pg. It also gave an IC50 [27] greater than 1000 nM and an Activity [28] of 0.199 RPKM.
